Assay results taken from ChEMBL document CHEMBL2331323, “Design, synthesis and anticancer properties of 5-arylbenzoxepins as conformationally restricted isocombretastatin A-4 analogs” (Eur J Med Chem, 2013).
Activity calls are given as the source filed them. No cut-off for these calls is given here.

Assays:
[1] = system: HCT-116; experiment: Growth inhibition of human HCT116 cells after 72 hrs by Victor microtiter plate fluorimeter analysis; format: functional
[2] = system: MDA-MB-231; experiment: Growth inhibition of hormone-independent human MDA-MB-231 cells after 72 hrs by Victor microtiter plate fluorimeter analysis; format: functional; conditions: MDA-MB-231, 72 h
[3] = Growth inhibition of human H1299 cells after 72 hrs by Victor microtiter plate fluorimeter analysis; format: functional; conditions: NCI-H1299, 72 h
[4] = organism: Ovis aries; experiment: Ratio of compound IC50 to isoCA-4 IC50 for sheep brain tubulin polymerization by fluorimeter analysis
[5] = system: K562; experiment: Growth inhibition of human K562 cells after 72 hrs by Victor microtiter plate fluorimeter analysis; format: functional; conditions: K562, 72 h
[6] = Inhibition of sheep brain tubulin polymerization assessed as decrease in rate of microtubule assembly by fluorimeter analysis; set-up: species or system Ovis aries
Method in brief: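 Sheep brain tubulin purified by two assembly–disassembly cycles, at about 2-3 mg/mL in 0.1 M MES, 0.5 mM MgCl₂, 1 mM EGTA, 1 mM GTP, pH 6.6. Assembly followed by DAPI fluorescence at 37 °C. IC50 is the concentration halving the maximum assembly rate versus no compound. Measured the same day as the isoCA-4 reference.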

[7] = system: K562; experiment: Induction of cell cycle arrest in human K562 cells assessed as accumulation of cells in G2/M phase at 5 nM after 24 hrs by propidium iodide staining based flow cytometry; format: functional
Method in brief: (§1)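 Exponentially growing cells exposed to compound at 5 nM, or DMSO, for 24 h. Cell-cycle distribution determined by flow cytometry after standard propidium iodide staining.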

[8] = system: NCI-H1299; experiment: Induction of cell cycle arrest in human H1299 cells assessed as accumulation of cells in G2/M phase at 5 nM after 24 hrs by propidium iodide staining based flow cytometry; format: functional; method in brief: as §1
[9] = system: MDA-MB-231; experiment: Induction of cell cycle arrest in human MDA-MB-231 cells assessed as accumulation of cells in G2/M phase at 5 nM after 24 hrs by propidium iodide staining based flow cytometry; format: functional; method in brief: as §1
[10] = system: HCT-116; experiment: Induction of apoptosis in human HCT116 cells assessed as increase in proteolytic activity of caspase 3/7 after 24 hrs by fluorimeter analysis; format: functional, cell-based
Method in brief: (§2)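 Apo-ONE homogeneous caspase-3/7 kit. Cells seeded at 5 × 10⁴ per well and grown 24 h. Medium then replaced with compound at 1, 5 and 10 nM, or 0.1% DMSO as negative control, for 24 h. Caspase substrate and Apo-ONE buffer mix added, incubated 1 h, fluorescence read at 527 nm.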

[11] = system: HCT-116; experiment: Induction of cell cycle arrest in human HCT116 cells assessed as accumulation of cells in G2/M phase at 5 nM after 24 hrs by propidium iodide staining based flow cytometry; format: functional; method in brief: as §1
[12] = system: NCI-H1299; experiment: Induction of apoptosis in human H1299 cells assessed as increase in proteolytic activity of caspase 3/7 after 24 hrs by fluorimeter analysis; format: functional, cell-based; method in brief: as §2

Row | SMILES | GI50 ([1]; HCT-116, 72 h) [nM] | GI50 [2] [nM] | GI50 [3] [nM] | Ratio IC50 [4] | GI50 [5] [nM] | IC50 [6] [nM] | further results
1 | COc1ccc(/C=C\c2cc(OC)c(OC)c(OC)c2)cc1O [COMBRETASTATIN A4] | 2 | – | – | – | – | – | –
2 | COc1ccc2c(c1N)OCCC=C2c1cc(OC)c(OC)c(OC)c1 | 22 | 8 | 30 | 2 | 40 | 3600 | –
3 | COc1ccc2c(c1C#CCCO)OCCC=C2c1cc(OC)c(OC)c(OC)c1 | 250 | – | – | – | – | – | –
4 | COc1ccc2c(c1)OCCC=C2c1cc(OC)c(OC)c(OC)c1 | 85 | 250 | 180 | 2 | 100 | 3900 | –
5 | COc1ccc2c(c1CCCCO)OCCCC2c1cc(OC)c(OC)c(OC)c1 (stereo not given) | – | – | – | – | – | – | GI50 [1]: inactive
6 | COc1ccc2c(c1O)OCCC=C2c1cc(OC)c(OC)c(OC)c1 | 1.5 | 3 | 4.5 | 2 | 8 | 3800 | Activity [7]: Active; Activity [8]: Active; Activity [9]: Active; Activity [10]: Dose-dependent effect; Activity [11]: Active; Activity [12]: Dose-dependent effect
7 | C=C(c1ccc(OC)c(O)c1)c1cc(OC)c(OC)c(OC)c1 | 3 | 4 | 3 | – | 5 | 1500 | –
8 | COc1cc(OC)cc(C2=CCCOc3c2ccc(OC)c3O)c1 | 25 | 28 | 32 | 2 | 30 | 3200 | –
9 | COc1ccc2c(c1Br)OCCC=C2c1cc(OC)c(OC)c(OC)c1 | 170 | – | – | – | – | – | –
10 | COc1ccc2c(c1O)OCCCC2c1cc(OC)c(OC)c(OC)c1 (stereo not given) | 20 | 15 | 7 | 2 | 50 | 3300 | –
